The nature of data set [1]: Clearance in monkey hepatocytes assessed per million cells. It is filed as ADME, cell-based, Macaca mulatta, Hepatocyte. The following applies: rhesus monkey, read-out: CLH.
A short description of data set [2]: AUC (0 to 6 hrs) in monkey at 3 mg/kg, po. The class given is ADME, organism-based, Macaca mulatta. Details: time < 6 hr, dose 3 mg/kg, route oral. The following applies: rhesus monkey, plasma.
The nature of data set [3]: Half life in monkey at 3 mg/kg, po. It is filed as ADME, organism-based, Macaca mulatta. Also on record: dose 3 mg/kg, route oral. As to conditions: rhesus monkey, in vivo.
The nature of data set [4]: AUC (0 to 6 hrs) in rat at 10 mg/kg, po. The class given is ADME, organism-based. Also on record: time < 6 hr, dose 10 mg/kg, route oral. As to conditions: plasma.
The nature of data set [5]: Plasma concentration in rat after 6 hrs. It is filed as ADME. The procedure, abridged: (§1)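 Animals were sacrificed at 6 h for ex vivo measurement of plasma concentration (nM) and brain level (ng/g), from which the brain to plasma ratio was derived.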
Data set [6] can be described thus: Ratio of drug level in brain to plasma of rat after 6 hrs. It is filed as ADME. As to conditions: read-out: BPR. The procedure, abridged:
as §1

The nature of data set [7]: Drug uptake in rat brain after 6 hrs. The class given is ADME, tissue-based. The following applies: read-out: Drug uptake. The procedure, abridged: as §1
Data set [8] in a line: Clearance in human hepatocytes assessed per million cells. As to conditions: read-out: CLH. It is filed as ADME, cell-based, Hepatocyte.
A short description of data set [9]: Clearance in rat hepatocytes assessed per million cells. It is filed as ADME, cell-based, Hepatocyte. As to conditions: read-out: CLH.
A short description of data set [10]: Clearance in dog hepatocytes assessed per million cells. As to conditions: read-out: CLH. The class given is ADME, cell-based, Canis lupus familiaris, Hepatocyte.

The structures appear in SMILES notation.

For the molecule `COc1ccc(C(O)c2c3cc(OC)cc(C)c3nc3[nH]nc(C)c23)cc1` (racemic), the hepatocyte CLint in data set [1] was determined as 60 µL/min/1e6 cells.
With `Cc1ncc(C(O)c2c3cc(Cl)cc(C)c3nc3[nH]nc(C)c23)cn1` (racemic), the hepatocyte CLint was found to be 8 µL/min/1e6 cells in data set [1], 2 µL/min/1e6 cells in data set [8], 11 µL/min/1e6 cells in data set [9] and 7 µL/min/1e6 cells in [10]. Besides, the AUC(0-t) at 6 h was 11.5 µM·h in [2] and 4.29 µM·h in [4]. In [3], this molecule had a half-life of 7.1 h. The concentration at 6 h was 220 nM in data set [5] and under 14 ng/g in data set [7]. Also, the Kp at 6 h in [6] was under 0.18.
On to `COc1cc(C)c2nc3[nH]nc(C)c3c(C(=O)c3ccncc3)c2c1`, for which the hepatocyte CLint in data set [1] stood at 66 µL/min/1e6 cells.
In the case of `Cc1cc(Cl)cc2c(C(O)c3ccncc3)c3c(C)n[nH]c3nc12` (racemic), the hepatocyte CLint in data set [1] was 25 µL/min/1e6 cells.
In data set [4], `COc1cc(C)c2nc3[nH]nc(C)c3c(CN3CCCOCC3)c2c1` showed an AUC(0-t) at 6 h of 3.76 µM·h. In addition, the hepatocyte CLint in [8] was 8 µL/min/1e6 cells; in data set [9], under 1 µL/min/1e6 cells.
With `Cc1cc(Cl)cc2c(C(O)c3ccnc(F)c3)c3c(C)n[nH]c3nc12` (racemic), the hepatocyte CLint in data set [1] worked out at 37 µL/min/1e6 cells.
Still for that read-out and setting: the value for `COc1cc(C)c2nc3[nH]nc(C)c3c(C(O)c3cccnc3)c2c1` (racemic) was 67 µL/min/1e6 cells.
The same measure, in the same setting: then `COc1cc(C)c2nc3[nH]nc(C)c3c(C(O)c3ncco3)c2c1` (racemic), with 63 µL/min/1e6 cells; and `COc1cc(C)c2nc3[nH]nc(C)c3c(C(C#N)c3ccccc3)c2c1` (racemic), with 64 µL/min/1e6 cells.
As for `Cc1cc(Cl)cc2c(C(O)c3cccnc3)c3c(C)n[nH]c3nc12` (racemic), the values for the hepatocyte CLint in data set [1], in data set [8] and in data set [9] were 46 µL/min/1e6 cells, 5 µL/min/1e6 cells and 26 µL/min/1e6 cells, respectively. Further, in data set [4], the AUC(0-t) at 6 h came to 11 µM·h. Further, the concentration at 6 h in [5] is 810 nM; in data set [7] it was 115 ng/g. The Kp at 6 h in data set [6] turned out to be 1.5.
With `COc1cc(C)c2nc3[nH]nc(C)c3c(C(O)c3cncn3C)c2c1` (racemic), in data set [1], the hepatocyte CLint amounted to 22 µL/min/1e6 cells.
Same read-out and setting: the value for `COc1cc(C)c2nc3[nH]nc(C)c3c(C(O)c3ccncc3)c2c1` (single isomer, unassigned; (+)) was 66 µL/min/1e6 cells; that for `COc1cc(C)c2nc3[nH]nc(C)c3c(C(C)(O)c3ccncc3)c2c1` (racemic) was 66 µL/min/1e6 cells.
Still for that read-out and setting: then `COc1cc(C)c2nc3[nH]nc(C)c3c(C(O)c3ccc(F)cc3)c2c1` (racemic), with 63 µL/min/1e6 cells.
In the case of `COc1cc(C)c2nc3[nH]nc(C)c3c(C(O)c3ccnc(F)c3)c2c1` (racemic), in [1], the hepatocyte CLint worked out at 66 µL/min/1e6 cells.
The same measure, in the same setting: then `COc1cc(C)c2nc3[nH]nc(C)c3c(C(F)c3ccncc3)c2c1` (single isomer, unassigned; (-)), with 62 µL/min/1e6 cells.

These data come from ChEMBL document CHEMBL1949546, “Pyrazoloquinolines as PDE10A inhibitors: discovery of a tool compound” (Bioorg Med Chem Lett, 2012).
